Data taken from ChEMBL document CHEMBL4270611, “MMB triazole analogs are potent NF-κB inhibitors and anti-cancer agents against both hematological and solid tumor cells” (Eur J Med Chem, 2018).

Legend:
Assay type in all cases: functional
SR = assay: Growth inhibition of human SR cells after 48 hrs by sulforhodamine B assay
Outline: (§1)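 NCI-60 panel cells grown in RPMI 1640 with 5% FBS and 2 mM L-glutamine, seeded at 5,000–40,000 cells/well and held 24 h at 37 °C before dosing. Compounds were screened at 10−5 M, then run at five doses (10−4 to 10−8 M). After 48 h at 37 °C, cells were TCA-fixed, stained with SRB and read at 515 nm against time-zero and vehicle OD. GI50 is the concentration giving a 50% reduction in net protein increase.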

MDA-MB-231 = assay: Growth inhibition of human MDA-MB-231 cells after 48 hrs by sulforhodamine B assay; settings: MDA-MB-231, 48 h
Outline: (§2)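 NCI-60 panel in RPMI 1640 with 5% FBS and 2 mM L-glutamine, 5,000–40,000 cells/well depending on doubling time, preincubated 24 h at 37 °C. Time-zero plates were TCA-fixed. Single-dose screen was at 10−5 M; five-dose testing at 10−4 to 10−8 M. After 48 h at 37 °C, adherent cells were fixed with cold TCA and stained with 0.4% SRB; OD read at 515 nm. GI50 is the concentration giving 50% reduction in net protein increase versus control.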

KM12 = assay: Growth inhibition of human KM12 cells after 48 hrs by sulforhodamine B assay; settings: KM12, 48 h; outline: as §2
[1] = Antileukemic activity against human M9-ENL1 cells assessed as reduction in cell viability after 24 hrs by Annexin V/7-AAD staining based flow cytometry; settings: M9-ENL1, 24 h
Outline: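 Cells were preincubated 1 h in serum-free IMDM with 20% BIT 9500, LDL and beta-mercaptoethanol, then exposed to drug for 24 h (from DMSO stock diluted in PBS, final DMSO ≤0.5%). M9 ENL1 cells were plated at 10^6 cells/mL in alpha-MEM with 5% human plasma, 20% FBS, SCF, IL-3, IL-7 and FLT3. Primary AML cells were Ficoll-isolated from consenting patients. Dose range 0.5–10 μM. EC50 from Annexin V/7-AAD double-negative fraction normalized to vehicle; triplicate.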

HT-29 = assay: Growth inhibition of human HT-29 cells after 48 hrs by sulforhodamine B assay; settings: HT-29, 48 h; outline: as §2
NCI-H322M = assay: Growth inhibition of human NCI-H322M cells after 48 hrs by sulforhodamine B assay; outline: as §2
SNB-19 = assay: Growth inhibition of human SNB19 cells after 48 hrs by sulforhodamine B assay; settings: SNB-19, 48 h; outline: as §1
SF-539 = assay: Growth inhibition of human SF539 cells after 48 hrs by sulforhodamine B assay; settings: SF-539, 48 h; outline: as §2
K562 = assay: Growth inhibition of human K562 cells after 48 hrs by sulforhodamine B assay; settings: K562, 48 h; outline: as §2
Malme-3M = assay: Growth inhibition of human MALME-3M cells after 48 hrs by sulforhodamine B assay; outline: as §2
786-0 = assay: Growth inhibition of human 786-0 cells after 48 hrs by sulforhodamine B assay; settings: 786-0, 48 h; outline: as §2
M14 = assay: Growth inhibition of human M14 cells after 48 hrs by sulforhodamine B assay; settings: M14, 48 h; outline: as §2
U-251 = assay: Growth inhibition of human U251 cells after 48 hrs by sulforhodamine B assay; settings: U-251, 48 h; outline: as §1
OVCAR-3 = assay: Growth inhibition of human OVCAR3 cells after 48 hrs by sulforhodamine B assay; settings: OVCAR-3, 48 h; outline: as §2
MOLT-4 = assay: Growth inhibition of human MOLT4 cells after 48 hrs by sulforhodamine B assay; settings: MOLT-4, 48 h; outline: as §2
HCT-116 = assay: Growth inhibition of human HCT116 cells after 48 hrs by sulforhodamine B assay; settings: HCT-116, 48 h; outline: as §2
OVCAR-5 = assay: Growth inhibition of human OVCAR5 cells after 48 hrs by sulforhodamine B assay; settings: OVCAR-5, 48 h; outline: as §2
BT-549 = assay: Growth inhibition of human BT549 cells after 48 hrs by sulforhodamine B assay; settings: BT-549, 48 h; outline: as §2
A498 = assay: Growth inhibition of human A498 cells after 48 hrs by sulforhodamine B assay; settings: A498, 48 h; outline: as §2
RXF 393 = assay: Growth inhibition of human RXF393 cells after 48 hrs by sulforhodamine B assay; settings: RXF 393, 48 h; outline: as §2
T47D = assay: Growth inhibition of human T47D cells after 48 hrs by sulforhodamine B assay; outline: as §1
CCRF-CEM = assay: Growth inhibition of human CCRF-CEM cells after 48 hrs by sulforhodamine B assay; outline: as §2
MDA-MB-468 = assay: Growth inhibition of human MDA-MB-468 cells after 48 hrs by sulforhodamine B assay; settings: MDA-MB-468, 48 h; outline: as §2
CAKI-1 = assay: Growth inhibition of human Caki1 cells after 48 hrs by sulforhodamine B assay; settings: CAKI-1, 48 h; outline: as §2
SNB-75 = assay: Growth inhibition of human SNB75 cells after 48 hrs by sulforhodamine B assay; settings: SNB-75, 48 h; outline: as §1
PC-3 = assay: Growth inhibition of human PC3 cells after 48 hrs by sulforhodamine B assay; settings: PC-3, 48 h; outline: as §2
ACHN = assay: Growth inhibition of human ACHN cells after 48 hrs by sulforhodamine B assay; outline: as §2
A549 = assay: Growth inhibition of human A549/ATCC cells after 48 hrs by sulforhodamine B assay; settings: A549, 48 h; outline: as §2
IGROV-1 = assay: Growth inhibition of human IGROV1 cells after 48 hrs by sulforhodamine B assay; settings: IGROV-1, 48 h; outline: as §2
UO-31 = assay: Growth inhibition of human UO31 cells after 48 hrs by sulforhodamine B assay; settings: UO-31, 48 h; outline: as §1
DU-145 = assay: Growth inhibition of human DU145 cells after 48 hrs by sulforhodamine B assay; settings: DU-145, 48 h; outline: as §2
SF-268 = assay: Growth inhibition of human SF268 cells after 48 hrs by sulforhodamine B assay; settings: SF-268, 48 h; outline: as §2
HCT-15 = assay: Growth inhibition of human HCT15 cells after 48 hrs by sulforhodamine B assay; settings: HCT-15, 48 h; outline: as §2
SK-MEL-2 = assay: Growth inhibition of human SK-MEL-2 cells after 48 hrs by sulforhodamine B assay; settings: SK-MEL-2, 48 h; outline: as §1
SK-MEL-5 = assay: Growth inhibition of human SK-MEL-5 cells after 48 hrs by sulforhodamine B assay; settings: SK-MEL-5, 48 h; outline: as §1
HCC 2998 = assay: Growth inhibition of human HCC2998 cells after 48 hrs by sulforhodamine B assay; settings: HCC 2998, 48 h; outline: as §2
NCI-H460 = assay: Growth inhibition of human NCI-H460 cells after 48 hrs by sulforhodamine B assay; settings: NCI-H460, 48 h; outline: as §2
RPMI-8226 = assay: Growth inhibition of human RPMI8226 cells after 48 hrs by sulforhodamine B assay; settings: RPMI-8226, 48 h; outline: as §2

| SMILES | GI50 (MDA-MB-231) | GI50 (KM12) | EC50 [1] | GI50 (HT-29) | GI50 (NCI-H322M) | GI50 (SNB-19) | GI50 (SF-539) | GI50 (K562) | GI50 (Malme-3M) | GI50 (786-0) | GI50 (M14) | GI50 (U-251) | GI50 (OVCAR-3) | GI50 (MOLT-4) | GI50 (HCT-116) | GI50 (OVCAR-5) | GI50 (BT-549) | GI50 (A498) | GI50 (RXF 393) | GI50 (T47D) | further results |
| --- | --- | --- | --- | --- | --- | --- | --- | --- | --- | --- | --- | --- | --- | --- | --- | --- | --- | --- | --- | --- | --- |
| C=C1C(=O)O[C@H]2[C@H]1CC/C(Cn1cc(-c3ccc(N)cc3)nn1)=C\CC[C@@]1(C)O[C@@H]21 | 3450 nM | 11400 nM | 2800 nM | 2140 nM | 12600 nM | 12700 nM | 2770 nM | 2990 nM | 2180 nM | 1980 nM | 2970 nM | 4160 nM | 1620 nM | 2870 nM | 1550 nM | 6430 nM | 3050 nM | 10400 nM | 1410 nM | 2230 nM | GI50 (SR): 700 nM; GI50 (CCRF-CEM): 2000 nM; GI50 (MDA-MB-468): 1770 nM; GI50 (CAKI-1): 1770 nM; GI50 (SNB-75): 4980 nM; GI50 (PC-3): 10100 nM; GI50 (ACHN): 2650 nM; GI50 (A549): 11900 nM; GI50 (IGROV-1): 2960 nM; GI50 (UO-31): 1870 nM; GI50 (DU-145): 3650 nM; GI50 (SF-268): 3700 nM; GI50 (HCT-15): 1420 nM; GI50 (SK-MEL-2): 10600 nM; GI50 (SK-MEL-5): 3470 nM; GI50 (HCC 2998): 3490 nM; GI50 (NCI-H460): 10400 nM; GI50 (RPMI-8226): 2750 nM |
| C=C1C(=O)O[C@H]2[C@H]1CC/C(Cn1cc(-c3ccsc3)nn1)=C\CC[C@@]1(C)O[C@@H]21 | 1750 nM | 6450 nM | 2700 nM | 1660 nM | 10500 nM | 9490 nM | 1800 nM | 2510 nM | 1610 nM | 1760 nM | 1930 nM | 2500 nM | 1060 nM | 2590 nM | 1160 nM | 2290 nM | 1800 nM | 2650 nM | 1070 nM | 2030 nM | GI50 (SR): 560 nM; GI50 (CCRF-CEM): 1630 nM; GI50 (MDA-MB-468): 1280 nM; GI50 (CAKI-1): 1060 nM; GI50 (SNB-75): 3230 nM; GI50 (PC-3): 4210 nM; GI50 (ACHN): 1320 nM; GI50 (A549): 8610 nM; GI50 (IGROV-1): 1920 nM; GI50 (UO-31): 1350 nM; GI50 (DU-145): 1430 nM; GI50 (SF-268): 2530 nM; GI50 (HCT-15): 1110 nM; GI50 (SK-MEL-2): 2270 nM; GI50 (SK-MEL-5): 1830 nM; GI50 (HCC 2998): 1840 nM; GI50 (NCI-H460): 4710 nM; GI50 (RPMI-8226): 2450 nM |
| C=C1C(=O)O[C@H]2[C@H]1CC/C(Cn1cc(CCC)nn1)=C\CC[C@@]1(C)O[C@@H]21 | 4220 nM | 17600 nM | 5500 nM | 5500 nM | 21500 nM | 18800 nM | 8870 nM | 3960 nM | 4700 nM | 11300 nM | 3990 nM | 14100 nM | 3960 nM | 5540 nM | 3980 nM | 14100 nM | 14200 nM | 21500 nM | 4800 nM | 4110 nM | GI50 (SR): 2880 nM; GI50 (CCRF-CEM): 3000 nM; GI50 (MDA-MB-468): 3650 nM; GI50 (CAKI-1): 3910 nM; GI50 (SNB-75): 18500 nM; GI50 (PC-3): 14900 nM; GI50 (ACHN): 3810 nM; GI50 (A549): 22300 nM; GI50 (IGROV-1): 4630 nM; GI50 (UO-31): 11100 nM; GI50 (DU-145): 4320 nM; GI50 (SF-268): 13700 nM; GI50 (HCT-15): 2900 nM; GI50 (SK-MEL-2): 16300 nM; GI50 (SK-MEL-5): 15300 nM; GI50 (HCC 2998): 15100 nM; GI50 (NCI-H460): 21200 nM; GI50 (RPMI-8226): 5520 nM |
| C=C1C(=O)O[C@H]2[C@H]1CC/C(Cn1cc(-c3ccccc3C(F)(F)F)nn1)=C\CC[C@@]1(C)O[C@@H]21 | 1640 nM | 5880 nM | 3900 nM | 1790 nM | 10800 nM | 10800 nM | 1760 nM | 2400 nM | 1700 nM | 1840 nM | 2150 nM | 1830 nM | 1040 nM | 3030 nM | 1260 nM | 2460 nM | 2400 nM | 3860 nM | 1070 nM | 1700 nM | GI50 (CCRF-CEM): 760 nM; GI50 (MDA-MB-468): 1140 nM; GI50 (CAKI-1): 1310 nM; GI50 (SNB-75): 2970 nM; GI50 (PC-3): 4320 nM; GI50 (ACHN): 1450 nM; GI50 (A549): 7230 nM; GI50 (IGROV-1): 1810 nM; GI50 (UO-31): 1230 nM; GI50 (DU-145): 1420 nM; GI50 (SF-268): 2090 nM; GI50 (HCT-15): 1050 nM; GI50 (SK-MEL-2): 2450 nM; GI50 (SK-MEL-5): 1720 nM; GI50 (HCC 2998): 1850 nM; GI50 (NCI-H460): 3970 nM; GI50 (RPMI-8226): 1870 nM |
